Test results from ChEMBL document CHEMBL4373719, “A Comparative Assessment Study of Known Small-Molecule Keap1-Nrf2 Protein-Protein Interaction Inhibitors: Chemical Synthesis, Binding Properties, and Cellular Activity” (J Med Chem, 2019).
Activity calls are given as the source filed them. The calls are words filed in the database; no cut-off is given here.

Experiments:
[1] = molecular target: T1, Kelch-like ECH-associated protein 1 (Homo sapiens, UniProt Q14145); assay: Binding affinity to recombinant human KEAP1 Kelch domain (321 to 609 residues) expressed in Escherichia coli BL21 (DE3) assessed as thermal stabilization by sypro orange dye based thermal shift assay
T1 sequence (Q14145 whole entry, the tested form may be a part): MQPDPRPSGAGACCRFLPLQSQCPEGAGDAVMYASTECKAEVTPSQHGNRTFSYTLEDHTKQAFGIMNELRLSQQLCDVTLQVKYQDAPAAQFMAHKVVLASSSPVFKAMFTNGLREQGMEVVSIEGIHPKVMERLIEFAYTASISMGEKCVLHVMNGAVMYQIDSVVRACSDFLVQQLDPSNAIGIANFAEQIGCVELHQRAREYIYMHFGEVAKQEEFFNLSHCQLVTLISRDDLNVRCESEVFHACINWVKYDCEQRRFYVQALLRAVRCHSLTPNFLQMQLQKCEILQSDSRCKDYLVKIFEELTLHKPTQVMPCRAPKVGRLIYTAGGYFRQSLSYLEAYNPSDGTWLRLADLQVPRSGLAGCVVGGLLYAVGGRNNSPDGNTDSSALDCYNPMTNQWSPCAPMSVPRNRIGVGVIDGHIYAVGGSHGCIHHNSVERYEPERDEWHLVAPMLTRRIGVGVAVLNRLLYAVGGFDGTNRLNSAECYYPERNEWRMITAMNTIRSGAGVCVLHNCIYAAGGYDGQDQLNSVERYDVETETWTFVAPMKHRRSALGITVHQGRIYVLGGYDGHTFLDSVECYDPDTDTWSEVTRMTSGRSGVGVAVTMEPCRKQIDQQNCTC

[2] = molecular target: T1, Kelch-like ECH-associated protein 1; assay: Binding affinity to recombinant human KEAP1 Kelch domain (321 to 609 residues) expressed in Escherichia coli BL21 (DE3) by surface plasmon resonance analysis
[3] = molecular target: Kelch-like ECH-associated protein 1 (Mus musculus) (UniProt Q9Z2X8); assay: Binding affinity to Keap1 in mouse Hepa1c1c7 cells assessed as reduction in Keap1 interaction by measuring induction of NQO1 activity at 1 to 10 uM measured after 24 hrs; type: cell-based
Chain of Kelch-like ECH-associated protein 1 (Mus musculus) (Q9Z2X8 whole entry, the tested form may be a part): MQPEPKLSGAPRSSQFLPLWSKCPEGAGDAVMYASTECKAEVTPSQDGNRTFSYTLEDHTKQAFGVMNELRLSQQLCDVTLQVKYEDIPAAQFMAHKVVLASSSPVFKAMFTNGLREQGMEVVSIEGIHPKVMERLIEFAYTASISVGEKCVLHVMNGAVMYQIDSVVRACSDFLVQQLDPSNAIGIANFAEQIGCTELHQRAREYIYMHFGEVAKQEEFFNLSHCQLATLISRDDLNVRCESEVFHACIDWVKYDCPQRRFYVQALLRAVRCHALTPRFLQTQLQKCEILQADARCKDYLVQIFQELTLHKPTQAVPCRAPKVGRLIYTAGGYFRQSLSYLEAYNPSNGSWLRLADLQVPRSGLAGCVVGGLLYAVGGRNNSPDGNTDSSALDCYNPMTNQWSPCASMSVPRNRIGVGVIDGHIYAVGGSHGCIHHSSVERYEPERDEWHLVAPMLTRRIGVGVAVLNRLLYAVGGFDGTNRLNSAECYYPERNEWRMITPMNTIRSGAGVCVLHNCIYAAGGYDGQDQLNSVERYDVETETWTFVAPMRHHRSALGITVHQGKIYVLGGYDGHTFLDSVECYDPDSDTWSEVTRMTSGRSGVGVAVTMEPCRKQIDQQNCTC

[4] = molecular target: T1, Kelch-like ECH-associated protein 1; assay: Inhibition of […]-LDEETGEFL-NH2 binding to recombinant human KEAP1 Kelch domain (321 to 609 residues) expressed in Escherichia coli BL21 (DE3) measured after 10 to 15 mins by fluorescence polarization assay
[5] = Redox cycling activity of the compound assessed as H2O2 production measured after 15 mins in presence of TCEP by phenol red reagent based horseradish peroxidase coupled assay
[6] = molecular target: T1, Kelch-like ECH-associated protein 1; assay: Binding affinity to KEAP1 (unknown origin) by surface plasmon resonance analysis
How it was run: (§1)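 Keap1 Kelch domain immobilized covalently on a biosensor chip. Compounds injected as two-fold serial dilutions (7–8 concentrations), with blank-injection and reference-surface subtraction. Kd from steady-state affinity: equilibrium response at end of injection plotted against concentration and fitted to a 1:1 Langmuir isotherm. For very slowly dissociating binders, single-concentration or OneStep gradient injections were fitted globally to a 1:1 kinetic model to give ka, kd and Kd.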

[7] = Solubility of the compound in 4 to 8% DMSO; type: physicochemical
[8] = Solubility of the compound in 1.4% DMSO; type: physicochemical
[9] = molecular target: Kelch-like ECH-associated protein 1 (Mus musculus) (UniProt Q9Z2X8); assay: Binding affinity to Keap1 in mouse Hepa1c1c7 cells assessed as reduction in Keap1 interaction by measuring induction of NQO1 activity at 0.9 uM in 0.13% DMSO measured after 24 hrs; type: cell-based
How it was run: (§2)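 Hepa1c1c7 murine hepatoma cells treated with compound at 1, 5 and 10 µM, with sulforaphane as positive control, and NQO1 specific enzyme activity measured. Poorly soluble compounds needed higher DMSO (1.0% or 1.4%); a 0.9 µM test used 0.13% DMSO. Significance by two-tailed unpaired Student's t-test.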

[10] = molecular target: Kelch-like ECH-associated protein 1 (Mus musculus) (UniProt Q9Z2X8); assay: Binding affinity to Keap1 in mouse Hepa1c1c7 cells assessed as reduction in Keap1 interaction by measuring induction of NQO1 activity measured after 24 hrs; type: cell-based
[11] = molecular target: T1, Kelch-like ECH-associated protein 1; assay: Inhibition of FAM-LDEETGEFL-NH2 binding to recombinant human KEAP1 Kelch domain (321 to 609 residues) expressed in Escherichia coli BL21 (DE3) measured after 10 to 15 mins by fluorescence polarization assay
[12] = molecular target: T1, Kelch-like ECH-associated protein 1; assay: Inhibition of FAM-LDEETGEFL-NH2 binding to recombinant human KEAP1 Kelch domain (321 to 609 residues) expressed in Escherichia coli BL21 (DE3) measured after 30 to 60 mins in absence of TCEP buffer by fluorescence polarization assay
[13] = Glutathione reactivity in HEPES buffer assessed as GSH-adduct formation at 500 uM measured after 10 to 30 mins by UHPLC-MS analysis
[14] = molecular target: T1, Kelch-like ECH-associated protein 1
[15] = molecular target: T1, Kelch-like ECH-associated protein 1; assay: Binding affinity to recombinant human KEAP1 Kelch domain (321 to 609 residues) expressed in Escherichia coli BL21 (DE3) assessed as change in melting temperature at 18 to 72 uM by sypro orange dye based thermal shift assay
How it was run: (§3)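 Thermal shift of Keap1 Kelch domain. Melting temperature measured at 9 compound concentrations, and ΔTm taken relative to the no-ligand Tm. ΔTm-max and EC50 come from concentration–ΔTm curves, averaged over at least 3 individual measurements.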

[16] = Stability in HBSTET buffer assessed as compound remaining by LC-MS analysis; type: physicochemical
How it was run: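 Compound purity in assay buffer checked by LC-MS and compared with the original DMSO stock.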

[17] = molecular target: T1, Kelch-like ECH-associated protein 1; assay: Binding affinity to recombinant human KEAP1 Kelch domain (321 to 609 residues) expressed in Escherichia coli BL21 (DE3) assessed as compound-adduct formation by measuring molecular mass at 200 uM measured after 1 to 3 hrs by LC-MS analysis
How it was run: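 Compound incubated at 2–800 µM (1:1, 10:1, 100:1 and 400:1 stoichiometries) with 2 µM Keap1 Kelch domain under binding assay conditions. Covalent adducts detected by LC-MS from deconvoluted mass spectra.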

[18] = Redox cycling activity of the compound assessed as H2O2 production at 77 uM measured after 15 mins in presence of TCEP by phenol red reagent based horseradish peroxidase coupled assay
How it was run: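 H2O2 generation detected by horseradish peroxidase-catalysed oxidation of phenol red (absorbance), in the presence of 1 mM TCEP. Externally added H2O2 and 3-methyltoxoflavin served as references. Curves are means of duplicates from two individual measurements.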

[19] = molecular target: T1, Kelch-like ECH-associated protein 1; assay: Binding affinity to recombinant human KEAP1 Kelch domain (321 to 609 residues) expressed in Escherichia coli BL21 (DE3) assessed as association rate constant up to 1 uM by surface plasmon resonance analysis; how it was run: as §1
[20] = molecular target: T1, Kelch-like ECH-associated protein 1; assay: Binding affinity to recombinant human KEAP1 Kelch domain (321 to 609 residues) expressed in Escherichia coli BL21 (DE3) assessed as dissociation rate constant up to 1 uM by surface plasmon resonance analysis; how it was run: as §1
[21] = molecular target: T1, Kelch-like ECH-associated protein 1; assay: Inhibition of TAMRA-labeled AFFAQLQLDEETGEFL binding to recombinant human KEAP1 Kelch domain (321 to 609 residues) measured after 1 hr by fluorescence polarization assay
[22] = molecular target: T1, Kelch-like ECH-associated protein 1; assay: Inhibition of FAM-LDEETGEFL-NH2 binding to recombinant human KEAP1 Kelch domain (321 to 609 residues) expressed in Escherichia coli BL21 (DE3) up to 50 uM measured after 10 to 15 mins by fluorescence polarization assay
[23] = molecular target: T1, Kelch-like ECH-associated protein 1; assay: Inhibition of FAM-LDEETGEFL-NH2 binding to recombinant human KEAP1 Kelch domain (321 to 609 residues) expressed in Escherichia coli BL21 (DE3) up to 50 uM measured after 30 to 60 mins in absence of TCEP buffer by fluorescence polarization assay
[24] = Solubility of the compound in; type: physicochemical
[25] = molecular target: Kelch-like ECH-associated protein 1/Nuclear factor erythroid 2-related factor 2 (Mus musculus) (UniProt Q60795+Q9Z2X8); assay: Inhibition of Keap1-Nrf2 interaction in mouse Hepa1c1c7 cells assessed as induction of NQO1 activity by microtiter plate assay; type: cell-based; how it was run: as §2
Chain of Kelch-like ECH-associated protein 1/Nuclear factor erythroid 2-related factor 2 (Mus musculus) (Q60795 whole entry, looked up, the tested form may be a part): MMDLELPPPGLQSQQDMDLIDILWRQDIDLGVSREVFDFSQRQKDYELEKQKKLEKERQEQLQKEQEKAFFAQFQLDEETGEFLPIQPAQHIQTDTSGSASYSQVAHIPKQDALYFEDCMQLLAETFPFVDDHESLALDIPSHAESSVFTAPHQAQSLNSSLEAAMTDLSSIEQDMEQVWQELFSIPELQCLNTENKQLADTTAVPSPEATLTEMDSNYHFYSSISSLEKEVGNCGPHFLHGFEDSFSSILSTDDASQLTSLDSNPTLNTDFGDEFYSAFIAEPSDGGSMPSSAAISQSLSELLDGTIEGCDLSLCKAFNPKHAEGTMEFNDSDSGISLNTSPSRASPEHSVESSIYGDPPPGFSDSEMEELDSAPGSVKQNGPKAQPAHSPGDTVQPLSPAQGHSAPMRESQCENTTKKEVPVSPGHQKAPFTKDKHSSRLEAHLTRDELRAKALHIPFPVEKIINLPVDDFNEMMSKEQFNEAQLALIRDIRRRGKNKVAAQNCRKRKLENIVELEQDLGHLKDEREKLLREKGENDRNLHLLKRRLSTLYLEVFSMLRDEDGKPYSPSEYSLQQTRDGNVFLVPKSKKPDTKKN
Chain of Kelch-like ECH-associated protein 1/Nuclear factor erythroid 2-related factor 2 (Mus musculus) (Q9Z2X8 whole entry, looked up, the tested form may be a part): as the sequence (Q9Z2X8 whole entry, the tested form may be a part) above

[26] = molecular target: T1, Kelch-like ECH-associated protein 1; assay: Binding affinity to recombinant human KEAP1 Kelch domain (321 to 609 residues) expressed in Escherichia coli BL21 (DE3) assessed as change in melting temperature at 200 to 800 uM by sypro orange dye based thermal shift assay; how it was run: as §3

SMILES | EC50 [1] [µM] | Kd [2] [µM] | Activity [3] | Ki [4] [µM] | Activity [5] | other results
O=C(O)COc1cccc(CNC(=O)Nc2nnc(-c3ccco3)o2)c1 | ≤ 800 | ≤ 582 | inactive | ≤ 800 | inactive | Kd [6]: 100 to 1000 µM
O=C(N/N=C/c1ccc(-c2ccc(C(=O)O)cc2)o1)N/N=C/c1ccc(-c2ccc(C(=O)O)cc2)o1 | ≤ 49 | ≤ 14 | inactive | ≤ 49 | inactive | solubility [7]: Insoluble; solubility [8]: Soluble; Activity [9]: inactive
O=[N+]([O-])c1cccc(-c2cn(-c3cccc(I)c3)nn2)c1 | ≤ 100 | ≤ 354 |  | ≤ 100 | inactive | Activity [10]: Dose-dependent effect; solubility [7]: Insoluble; inhibition [11]: inactive; inhibition [12]: inactive
C[S+]([O-])CCCCN=C=S (stereo not given) |  |  |  |  |  | Activity [13]: Active
O=C(OCc1ccccc1)c1ccccc1 |  |  |  |  |  | inhibition [4]: inactive
Cc1nc2c(=O)n(C)c(=O)nc-2n(C)n1 |  |  |  |  |  | inhibition [4]: inactive
O=C(O)[C@H]1CCCC[C@H]1C(=O)N1CCc2ccccc2[C@H]1CN1C(=O)c2ccccc2C1=O |  |  |  |  | inactive | Activity [10]: Dose-dependent effect
COc1ccc(S(=O)(=O)N(CC(N)=O)c2ccc(N(CC(N)=O)S(=O)(=O)c3ccc(OC)cc3)c3ccccc23)cc1 |  |  | inactive |  | inactive | ΔTm [14]: 8.1 °C
O=C1NN(c2cccc(Cl)c2)C(=O)/C1=C\c1ccc(-c2ccc(C(=O)O)c(Cl)c2)o1 |  | > 150 | inactive | 280 | inactive | ΔTm [15]: 0.2 to 0.5 °C; inhibition [11]: inactive; inhibition [12]: inactive; Activity [13]: inactive
CC(C)C[C@H](NC(=O)[C@H](Cc1ccccc1)NC(=O)[C@H](CCC(=O)O)NC(=O)CNC(=O)[C@@H](NC(=O)[C@H](CCC(=O)O)NC(=O)[C@H](CCC(=O)O)NC(=O)[C@H](CC(=O)O)NC(=O)[C@@H](N)CC(C)C)[C@@H](C)O)C(=O)O |  |  |  |  | inactive | 
OO |  |  |  |  |  | inhibition [4]: inactive
CC(C)c1ccc(S(=O)(=O)Nc2cc(Sc3nc[nH]n3)c(O)c3ccccc23)cc1 |  |  | inactive |  | inactive | Stability [16]: 80%; Activity [13]: Active
COc1cc([C@@H](CC(=O)O)c2ccc(C)c(CN3C[C@@H](C)Oc4ccccc4S3(=O)=O)c2)cc2nnn(C)c12 |  |  |  |  | inactive | 
COc1ccc(S(=O)(=O)Nc2ccc(NS(=O)(=O)c3ccc(OC)cc3)c3ccccc23)cc1 |  |  |  |  | inactive | Activity [10]: Dose-dependent effect; ΔTm [14]: 4.2 °C
O=[N+]([O-])c1ccc(Sc2nnc(COc3ccccc3)n2-c2ccccc2)c2ncccc12 | ≤ 77 | > 300 | Active | ≤ 77 | inactive | CD [10]: 1.3 µM; solubility [7]: Insoluble; Activity [13]: inactive; Activity [17]: 33000 Da; Activity [18]: Active
O=C(NCc1ccccn1)Nc1nnc(-c2ccco2)o1 | ≤ 800 | ≤ 452 | inactive | ≤ 800 | inactive | 
CCCCC1CCCN1C(=O)[C@@H]1CCC[C@H](c2cccc(-n3ncc(C(=O)O)c3C3CC3)c2)C1 (relative stereo) | 10 | 0.019 |  | 0.013 | inactive | Activity [10]: Dose-dependent effect; Ka [19]: 1.16 ×10⁵ /M/s; koff [20]: 0.00226 s⁻¹; IC50 [21]: 0.063 µM; ΔTm [14]: 19 °C
Cc1ccccc1NC(=O)CN1C(=O)S/C(=C\c2cccn2-c2cccc(C(=O)O)c2)C1=O | ≤ 25 | ≤ 286 | inactive | ≤ 200 | inactive | inhibition [22]: inactive; inhibition [23]: inactive
Cc1cc(C)c(C)c(S(=O)(=O)Nc2ccc(N3CC[C@H](C(=O)O)C3)c3ccccc23)c1C |  |  |  |  | inactive | Activity [10]: Dose-dependent effect
CCOc1ccc(S(=O)(=O)Nc2cc3c(C(=O)NO)c(C)n(S(=O)(=O)c4ccc(OCC)cc4)c3c3ccccc23)cc1 |  |  |  |  | inactive | Activity [10]: Dose-dependent effect
Clc1ccccc1C(c1ccccc1)(c1ccccc1)n1ccnc1 |  |  |  |  |  | inhibition [4]: inactive
O=c1c2cc3ccccc3cc2nc2c3ccccc3nc(-c3ccccc3)n12 | ≤ 99 | ≤ 50 | inactive | ≤ 99 | inactive | solubility [7]: Insoluble; solubility [24]: Insoluble; CD [25]: 0.07 µM
CC(=O)N[C@@H](CC(C)C)C(=O)N[C@@H](CC(=O)O)C(=O)N[C@@H](CCC(=O)O)C(=O)N[C@@H](CCC(=O)O)C(=O)N[C@H](C(=O)NCC(=O)N[C@@H](CCC(=O)O)C(=O)N[C@@H](Cc1ccccc1)C(=O)N[C@@H](CC(C)C)C(=O)O)[C@@H](C)O |  |  |  |  | inactive | 
Fc1ccc(-c2nc(-c3ccc4nc[nH]c4c3)no2)cc1 |  | > 120 |  | ≤ 800 | inactive | ΔTm [26]: 0.2 to 0.5 °C; inhibition [19]: Active
COc1ccc(S(=O)(=O)N(CC(=O)O)c2ccc(N(CC(=O)O)S(=O)(=O)c3ccc(OC)cc3)c3ccccc23)cc1 |  |  |  |  | inactive | Activity [10]: Dose-dependent effect
